# Data from ChEMBL document CHEMBL1154249, “Semisynthesis and biological evaluation of abietane-type diterpenes. Revision of the structure of rosmaquinone” (J Nat Prod, 2009).
# Legend:
# Staphylococcus aureus = experiment: Antibacterial activity against Staphylococcus aureus ATCC 6538 after 24 hrs by broth dilution assay; type: functional; conditions: Staphylococcus aureus, ATCC 6538, 24 h; read-out: MIC
# [1] = test system: Staphylococcus epidermidis; experiment: Antibacterial activity against Staphylococcus epidermidis ATCC 14990 after 24 hrs by broth dilution assay; type: functional; conditions: Staphylococcus epidermidis, ATCC 14990, 24 h; read-out: MIC
# In short: (§1)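 Microdilution in nutrient broth at 37 °C, about (1-5) × 10^5 cfu/mL inoculum, compounds in DMSO (≤1% v/v, matched DMSO controls), in triplicate. Growth followed by OD550. Wells without visible growth after 24 h on a rotary shaker were subcultured in duplicate onto nutrient agar and colonies counted after overnight incubation. MIC is the lowest concentration inhibiting growth at 24 h.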
# Bacillus subtilis = experiment: Antibacterial activity against Bacillus subtilis ATCC 6051 after 24 hrs by broth dilution assay; type: functional; conditions: Bacillus subtilis, ATCC 6051, 24 h; read-out: MIC
# Bacillus cereus = experiment: Antibacterial activity against Bacillus cereus ATCC 21772 after 24 hrs by broth dilution assay; type: functional; conditions: Bacillus cereus, ATCC 21772, 24 h
# Candida albicans = experiment: Antibacterial activity against Candida albicans CECT 170 after 24 hrs by broth dilution assay; type: functional; conditions: CECT 1039, 24 h, in the assay text read “CECT 1039” for “CECT 170”
# In short: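 Yeast grown in Sabouraud liquid medium at 37 °C. Microdilution in triplicate, about (1-5) × 10^5 cfu/mL, DMSO ≤1% v/v with matched controls. OD550 followed. Clear wells at 24 h were plated in duplicate on Sabouraud agar and counted after overnight incubation. MIC is the lowest concentration inhibiting growth.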
# Enterococcus faecalis = experiment: Antibacterial activity against Enterococcus faecalis ATCC 29212 after 24 hrs by broth dilution assay; type: functional; conditions: ATCC 29212, 24 h
# In short: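 Microdilution in brain heart infusion broth, shaken at 37 °C, about (1-5) × 10^5 cfu/mL start, DMSO ≤1% v/v with matched controls, in triplicate. OD550 read. Clear wells at 24 h were subcultured in duplicate onto brain heart infusion agar and counted after overnight incubation. MIC is the lowest concentration giving growth inhibition.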
# [2] = test system: Mycolicibacterium smegmatis; experiment: Antibacterial activity against Mycobacterium smegmatis ATCC 19420 after 48 hrs by broth dilution assay; type: functional; conditions: ATCC 19420, 48 h
# In short: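 Brain heart infusion broth with 0.06% Tween 80, 37 °C on a rotary shaker, inoculum about (1-5) × 10^5 cfu/mL, DMSO ≤1% v/v with matched controls, in triplicate. OD550 monitored.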
# Escherichia coli = experiment: Antibacterial activity against Escherichia coli ATCC 9637 after 24 hrs by broth dilution assay; type: functional; conditions: ATCC 9637, 24 h; in short: as §1
# Proteus mirabilis = experiment: Antibacterial activity against Proteus mirabilis CECT 170 after 24 hrs by broth dilution assay; type: functional; conditions: CECT 170, 24 h; in short: as §1
# Pseudomonas aeruginosa = experiment: Antibacterial activity against Pseudomonas aeruginosa AK958 after 24 hrs by broth dilution assay; type: functional; conditions: AK958, 24 h; in short: as §1
# Salmonella = experiment: Antibacterial activity against Salmonella CECT 4569 after 24 hrs by broth dilution assay; type: functional; conditions: CECT 4569, 24 h; in short: as §1
# HeLa [3] = experiment: Cytotoxicity against human HeLa cells at lag phase of growth after 48 hrs by MTT assay; type: functional, cell-based
# In short: (§2)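 Monolayers grown in DMEM with 5% fetal calf serum and penicillin-streptomycin at 37 °C, 5% CO2. 2×10^4 cells/well in lag or log phase were exposed for 48 h to a concentration series of compounds predissolved in DMSO. MTT formazan was dissolved in DMSO and read at 550 nm. IC50 taken from the curve; three independent experiments.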
# HeLa [4] = experiment: Cytotoxicity against human HeLa cells at exponential phase of growth after 48 hrs by MTT assay; type: functional, cell-based; in short: as §2
# HEp-2 [5] = experiment: Cytotoxicity against human Hep2 cells at lag phase of growth after 48 hrs by MTT assay; type: functional, cell-based; in short: as §2
# HEp-2 [6] = experiment: Cytotoxicity against human Hep2 cells at exponential phase of growth after 48 hrs by MTT assay; type: functional, cell-based; in short: as §2
# A549 [7] = experiment: Cytotoxicity against human A549 cells at lag phase of growth after 48 hrs by MTT assay; type: functional, cell-based; in short: as §2
# A549 [8] = experiment: Cytotoxicity against human A549 cells at exponential phase of growth after 48 hrs by MTT assay; type: functional, cell-based; in short: as §2
# MCF7 [9] = experiment: Cytotoxicity against human MCF7 cells at lag phase of growth after 48 hrs by MTT assay; type: functional, cell-based; in short: as §2
# MCF7 [10] = experiment: Cytotoxicity against human […] cells at exponential phase of growth after 48 hrs by MTT assay; type: functional, cell-based; in short: as §2
# Vero [11] = experiment: Cytotoxicity against african green monkey Vero cells at lag phase of growth after 48 hrs by MTT assay; type: cell-based, Chlorocebus sabaeus; in short: as §2
# Vero [12] = experiment: Cytotoxicity against african green monkey Vero cells at exponential phase of growth after 48 hrs by MTT assay; type: cell-based, Chlorocebus sabaeus; in short: as §2
# [13] = Homo sapiens, HeLa, 48 h, read-out: IC50
# [14] = Homo sapiens, A549, 48 h, read-out: IC50
# [15] = Homo sapiens, MCF7, 48 h, read-out: IC50
# [16] = Chlorocebus sabaeus, Vero, 48 h, read-out: IC50
# [17] = Homo sapiens, HEp-2, 48 h, read-out: IC50
SMILES,MIC (Staphylococcus aureus),MIC [1],MIC (Bacillus subtilis),MIC (Bacillus cereus),MIC (Candida albicans),MIC (Enterococcus faecalis),MIC [2],MIC (Escherichia coli),MIC (Proteus mirabilis),MIC (Pseudomonas aeruginosa),MIC (Salmonella),IC50 (HeLa [3]; [13]),IC50 (HeLa [4]; [13]),IC50 (A549 [7]; [14]),IC50 (A549 [8]; [14]),IC50 (MCF7 [9]; [15]),IC50 (MCF7 [10]; [15]),IC50 (Vero [11]; [16]),IC50 (Vero [12]; [16]),further results
CC(C)c1cc2c(c(O)c1O)[C@@]13CCCC(C)(C)[C@@H]1[C@H](OC3=O)[C@@H]2OCc1ccccc1,> 40 µg/mL,> 40 µg/mL,20 µg/mL,10 µg/mL,> 40 µg/mL,> 40 µg/mL,> 40 µg/mL,> 40 µg/mL,> 40 µg/mL,> 40 µg/mL,> 40 µg/mL,–,–,–,–,–,–,–,–,IC50 (HeLa [3]; hela): Not Active; IC50 (HeLa [4]; hela): Not Active; IC50 (HEp-2 [5]; hep-2): Not Active; IC50 (HEp-2 [6]; hep-2): Not Active; IC50 (A549 [7]; a549): Not Active; IC50 (A549 [8]; a549): Not Active; IC50 (MCF7 [9]; mcf7): Not Active; IC50 (MCF7 [10]; mcf7): Not Active; IC50 (Vero [11]; vero): Not Active; IC50 (Vero [12]; vero): Not Active
CO[C@@H]1c2cc(C(C)C)c(O)c(O)c2[C@@]23CCCC(C)(C)[C@@H]2[C@@H]1OC3=O,> 40 µg/mL,20 µg/mL,20 µg/mL,20 µg/mL,> 40 µg/mL,> 40 µg/mL,> 40 µg/mL,> 40 µg/mL,> 40 µg/mL,> 40 µg/mL,> 40 µg/mL,40.8 µM,> 60 µM,35.6 µM,50.8 µM,23.3 µM,41.1 µM,36.7 µM,33.9 µM,–
CO[C@H]1c2cc(C(C)C)c(O)c(O)c2[C@@]23CCCC(C)(C)[C@@H]2[C@@H]1OC3=O,> 40 µg/mL,20 µg/mL,> 40 µg/mL,20 µg/mL,> 40 µg/mL,> 40 µg/mL,> 40 µg/mL,> 40 µg/mL,> 40 µg/mL,> 40 µg/mL,> 40 µg/mL,42.2 µM,> 60 µM,42.5 µM,> 60 µM,37.5 µM,55.6 µM,42.2 µM,47.2 µM,–
CC(C)c1cc2c(c(O)c1O)[C@@]13CCCC(C)(C)[C@@H]1C[C@@H]2OC3=O [CARNOSOL],25 µg/mL,5 µg/mL,4 µg/mL,5 µg/mL,20 µg/mL,> 40 µg/mL,> 40 µg/mL,> 40 µg/mL,> 40 µg/mL,> 40 µg/mL,> 40 µg/mL,43.9 µM,> 60 µM,> 60 µM,47 µM,40.9 µM,44.5 µM,> 60 µM,51.5 µM,–
CC(C)c1cc2c(c(O)c1O)[C@@]13CCCC(C)(C)[C@@H]1[C@@H](O)[C@@H]2OC3=O [ISOROSMANOL],40 µg/mL,20 µg/mL,30 µg/mL,20 µg/mL,> 40 µg/mL,> 40 µg/mL,> 40 µg/mL,> 40 µg/mL,> 40 µg/mL,> 40 µg/mL,> 40 µg/mL,> 60 µM,> 60 µM,> 60 µM,46 µM,54.3 µM,36.1 µM,> 60 µM,> 60 µM,–
CC(C)c1cc2c(c(O)c1O)[C@@]13CCCC(C)(C)[C@@H]1[C@H](OC3=O)[C@H]2O [ROSMANOL],20 µg/mL,10 µg/mL,10 µg/mL,20 µg/mL,> 40 µg/mL,> 40 µg/mL,–,> 40 µg/mL,> 40 µg/mL,> 40 µg/mL,> 40 µg/mL,20.2 µM,51.4 µM,43.4 µM,27.7 µM,17.1 µM,15.3 µM,19.9 µM,36.4 µM,–
CO[C@H]1C2=C(C(=O)C(=O)C(C(C)C)=C2)[C@@]23CCCC(C)(C)[C@@H]2[C@@H]1OC3=O [ROSMAQUINONE B],40 µg/mL,> 40 µg/mL,20 µg/mL,20 µg/mL,> 40 µg/mL,> 40 µg/mL,> 40 µg/mL,> 40 µg/mL,> 40 µg/mL,> 40 µg/mL,> 40 µg/mL,36 µM,33.8 µM,> 60 µM,25.4 µM,43.3 µM,22.1 µM,> 60 µM,> 60 µM,IC50 (HEp-2 [5]; [17]): 42.5 µM; IC50 (HEp-2 [6]; [17]): > 60 µM
CC(C)C1=CC2=C(C(=O)C1=O)[C@@]13CCCC(C)(C)[C@@H]1[C@H](OC3=O)[C@H]2O [ROSMAQUINONE],20 µg/mL,40 µg/mL,8 µg/mL,10 µg/mL,> 40 µg/mL,> 40 µg/mL,> 40 µg/mL,> 40 µg/mL,> 40 µg/mL,> 40 µg/mL,> 40 µg/mL,> 60 µM,> 60 µM,> 60 µM,28.8 µM,39.5 µM,> 60 µM,> 60 µM,> 60 µM,–
CC(C)C1=CC2=C[C@H]3OC(=O)[C@@]4(CCCC(C)(C)[C@H]34)C2=C(O)C1=O [SAGEQUINONE METHIDE A],20 µg/mL,40 µg/mL,10 µg/mL,10 µg/mL,> 40 µg/mL,> 40 µg/mL,> 40 µg/mL,> 40 µg/mL,> 40 µg/mL,> 40 µg/mL,> 40 µg/mL,14 µM,9.5 µM,> 60 µM,26.5 µM,46 µM,26.8 µM,> 60 µM,> 60 µM,IC50 (HEp-2 [5]; [17]): 32 µM; IC50 (HEp-2 [6]; [17]): 19.2 µM
